CHOP inhibitor: blocks CHOP induction under ER stress; 220,000 compounds, 3.8% hits; AID 2732; inhibition, % at 10 µM; CHO-K1 CHOP-promoter luciferase, tunicamycin-induced, 15-18 h;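 active means compounds that reduced the stress-induced luciferase reporter signal by more than about 70% of percent inhibition, limit read from the data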;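 further: 0% = tunicamycin plus vehicle and 100% = wells without tunicamycin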
A1 inh: inhibitors of the anti-apoptotic protein A1, read as caspase activation; AID 2462; caspase activation, % (test concentration not listed); MEF A1-2A-BIM cells, Caspase-Glo 3/7 luminescence, 3 h; percent of clofoctol response, vehicle zero; 330,000 compounds, 0.066% hits;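 active means over half of replicate activation scores above 10%, or exactly half above 10 with the replicate mean above 10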
XBP1 UPR activ: activators of adaptive arm of unfolded protein response (XBP1). 330,000 compounds, 0.33% hits. CHO-XBP1 luciferase reporter, IRE1-XBP1 UPR activation, luminescence; percent of tunicamycin response, DMSO as zero. AID 463104. activation, % at 20 µM;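 active means versus positive control, 20 µM dose yields 30% or more activation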;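 further: 100% = tunicamycin at 10 µg/mL and 0% = DMSO only wells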
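Material: CHO cell line with stable XBP1 luciferase reporter; buffer or medium: F12 medium containing 10% fetal bovine serum; compound: single point, 20 µM final compound, 1% DMSO; incubation: 6 h treatment, 37 °C; measured by: glow luminescence from Steady-Glo reagent; evaluation: activation, % of tunicamycin; control set: tunicamycin high, DMSO low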
CHOP UPR activ: activators of apoptotic arm of unfolded protein response (CHOP); CHO-CHOP luciferase reporter, UPR activation, luminescence; percent of tunicamycin response over DMSO baseline; activation, % at 10 µM; 330,000 compounds, 0.34% hits;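 active means at 10 µM dose, activation of 40% or more, normalized to positive control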;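 further: 100% = tunicamycin at 10 µg/mL and 0% = DMSO alone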
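Evaluation: % reporter activation, DMSO baseline versus tunicamycin full activation; System: CHO-CHOP luciferase reporter cell line; Input: 500 cells/well; Incubation: 6 h compound treatment, 37 °C; Measured by: Steady-Glo luciferase luminescence; Dosing: one dose, 10 µM in 0.5% DMSO; Buffer or medium: F12 medium, 10% FBS; Benchmarks: positive tunicamycin 10 µg/mL, negative DMSO alone.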
* = called active by the depositor; u = inconclusive; x = not tested or not shown. This is one part of a sample in which hits are shown more often than they occur.

SMILES	CHOP inhibitor	A1 inh	XBP1 UPR activ	CHOP UPR activ
CCOC(=O)N1CCN(c2ncnc3c2[nH]c2ccc(F)cc23)CC1	71*	0	2	4
Cc1[nH]c2ccccc2c1C(=O)CSc1nnc(C2CC2)o1	x	-1	-1	0
CC(C)CCNC(=O)NC(=O)CSc1nnc(-c2ccccc2Br)o1	87*	0	-2	-1
CN1C(C(=O)Nc2cccc(O)c2)=CC(c2ccco2)=NS1(=O)=O	x	u	-1	-1
COC(=O)c1c(NC(=O)CSc2ncnc3[nH]ncc23)sc2c1CCC2	77*	-1	-1	3
O=P(OC1CCCCC1)(OC1CCCCC1)C(O)c1ccc(Cl)cc1Cl (stereo not drawn)	92*	0	4	-1
O=C(CN1CCCC1)N/N=C/c1ccc(-c2cccc(Cl)c2)o1	-6	0	-1	2
Cc1ccc(-c2nnc3ccc(SCC(=O)N4CCc5ccccc54)nn23)cc1	85*	x	19	5
CCOC(=O)c1cnc(-n2nc(C)cc2C)nc1NNc1cc(-c2ccccc2)nc(C)n1	74*	0	-3	14
CCCCn1c(=O)c2ccccc2c2ccccc2c1=O	76*	0	1	-2
COc1ccc(OC)c(N2C(=O)CC(NNC(=O)c3ccc4c(c3)OCO4)C2=O)c1 (stereo not drawn)	x	1	3	-1
CCCc1cc(=O)n2[nH]c(C)c(-c3ccc(OC)cc3)c2n1	x	-1	-3	0
Cc1ccc(-c2nnc(N3CCC(C)CC3)c3ccccc23)cc1	84*	0	8	2
Cc1cccc(NS(=O)(=O)c2ccc(OCC(=O)N3CCCC3)cc2)c1	x	0	4	0
Cc1cccc(N2CCN(C(=O)CSc3nc4ccccc4nc3N3CC(C)OC(C)C3)CC2)c1C (stereo not drawn)	x	1	-4	-2
CCOC(=O)c1ccc(NS(=O)(=O)c2ccc(SC)cc2)cc1	78*	0	0	1
COc1cccc(C(=O)N(C)Cc2c(C)nn(C3CCS(=O)(=O)C3)c2C)c1 (stereo not drawn)	x	1	-3	0
COc1cccc(NC(=S)NN=C2CCCCCC2)c1	-56	x	-1	5
CCOC(=O)c1ccc(NC(=O)c2nc[nH]c2C(=O)N2CCc3ccccc3C2)cc1	72*	0	3	1
CCCCN(CC)c1nc(N)c2c(N)nc(OCC)cc2c1C#N	95*	0	4	0
Cn1c(=O)cc(-c2ccccc2)c2ccccc21	80*	0	6	1
Cc1ccc(C(=O)Nc2ccccc2N2CCCC2)s1	x	-1	4	3
Cc1sc2nc(CSc3nc4ccccc4s3)[nH]c(=O)c2c1C	77*	1	1	-1
CCCCc1cc(C(=O)Cc2ccccn2)c(O)cc1O	x	0	-5	1
NNc1nc2cc3c(cc2s1)OCCO3	x	u	-4	-1
SMILES	CHOP inhibitor	A1 inh	XBP1 UPR activ	CHOP UPR activ
O=C(NC(=S)NC1CCC(O)CC1)c1ccco1 (stereo not drawn)	x	0	3	-1
N#C/C(=C\c1c(Cl)cccc1Cl)c1nc2ccccc2o1	13	1	2	0
Cc1ccc(-n2ncc3c(N4CCN(c5ccccc5)CC4)ncnc32)c(C)c1	84*	0	-7	-6
O=C(N/N=C/c1cccc(Oc2ccccc2)c1)c1ccccc1Br	84*	0	0	-2
O=C(Nc1ccc(Cl)cc1)c1nc[nH]c1C(=O)NCCN(CCNC(=O)c1[nH]cnc1C(=O)Nc1ccc(Cl)cc1)CCNC(=O)c1[nH]cnc1C(=O)Nc1ccc(Cl)cc1	x	0	0	5
O=C(Nc1cccc(-c2nc3ccccc3o2)c1)c1ccc(N2C(=O)C3C4C=CC(C4)C3C2=O)cc1 (stereo not drawn)	71*	1	2	-4
COc1cc(/C=C/c2ccc3cccc(O)c3n2)cc(Br)c1OC	x	-1	120*	21
COc1cc(/C=N/N2CCN(Cc3ccc(C)cc3)CC2)cc(OC)c1O	x	0	-4	-2
CCN(CC(O)Cn1c2ccccc2c2ccccc21)S(=O)(=O)c1ccc(F)cc1 (stereo not drawn)	70*	0	-1	0
CSCCC(NS(=O)(=O)c1ccc(Cl)cc1)C(=O)OCC(=O)NC12CC3CC(CC(C3)C1)C2 (stereo not drawn)	74*	0	-2	-1
COC(=O)c1c(NC(=O)CSc2ncnc3ccccc23)sc(C)c1C	x	0	1	-1
COc1ccc(/C=C/C(=O)Oc2cccc(/C=N/NC(=O)Cc3ccc(Br)cc3)c2)cc1	71*	-2	15	21
O=C(Sc1cccc2cccnc12)c1ccc(F)cc1	91*	x	-3	69*
CCCOc1cccc(C(=O)Nc2ccc3c(c2)OCCO3)c1	x	-6	-8	0
CCOc1ccc(C2Nc3ccc4ccccc4c3-c3c2c(=O)oc2ccccc32)cc1 (stereo not drawn)	81*	-1	8	5
CCc1ccc(C(=O)N/N=C/c2ccncc2)s1	x	0	-4	4
C=CCn1c(COc2ccc(CC)cc2)nnc1SC/C(O)=C(\C#N)c1nc2ccccc2[nH]1	88*	0	0	1
CCOc1cc(/C=N/NC(=O)c2cc(C)[nH]n2)ccc1OC(=O)c1ccc([N+](=O)[O-])cc1	79*	1	-1	2
O=P(OC1CCCCC1)(OC1CCCCC1)C(O)c1c(Cl)cccc1Cl (stereo not drawn)	84*	0	1	-2
Cc1ccc(C)c(NC(=S)NC(NC(=O)OCc2ccccc2)C(Cl)(Cl)Cl)c1 (stereo not drawn)	92*	-1	-2	4
CCc1ccc(NC(=O)CCc2nc3cccnc3n2Cc2ccc(OC)cc2)cc1	92*	0	-2	0
Oc1ccc(Br)cc1-c1nc2cnccn2c1NC1CCCC1	x	2	-1	-2
O=C(O)c1cc(S(=O)(=O)N2CCOCC2)c[nH]1	x	1	-3	1
Cc1ccc(/C=c2\sc3nc(-c4cccnc4)nn3c2=O)cc1	54	0	x	x
CSc1ccc(/C=N/Nc2cccc(C(=O)O)c2)cc1	85*	x	x	x
SMILES	CHOP inhibitor	A1 inh	XBP1 UPR activ	CHOP UPR activ
Cc1ccc(NC(=O)Cn2cc(C(F)(F)F)cc(Cl)c2=O)cc1S(=O)(=O)N1CCCCC1	x	0	-4	0
CCOC(=O)C1=C(C)OC(N)=C(C#N)C1C1CCCCC1 (stereo not drawn)	52	1	-2	-1
CCOc1ccc(C(C(=O)NC2CCCCC2)N(CCOC)C(=O)c2snc(C(N)=O)c2N)cc1 (stereo not drawn)	x	0	-4	2
CCOC(=O)c1cc(-c2ccc(Cl)cc2)nc2c1c(=O)[nH]c(=O)n2CCOC	78*	0	1	-2
O=C(CSc1nnc(-c2ccccc2F)o1)Nc1ccc(N2CCOCC2)cc1	x	0	2	2
COc1cccc(-c2cc(N)nn2C(=O)Nc2ccc(Cl)cc2)c1	95*	-1	3	1
